pIC50: −log10 of the molar value. “Also recorded” adds a separate entry of the source.
Experiments:
[1] = target: T1, human recombinant HDAC8 (Homo sapiens, UniProt Q9BY41); assay: HDAC8 inhibition, fluorogenic substrate Fluor de Lys; format: biochemical
T1 sequence (Q9BY41 1-377): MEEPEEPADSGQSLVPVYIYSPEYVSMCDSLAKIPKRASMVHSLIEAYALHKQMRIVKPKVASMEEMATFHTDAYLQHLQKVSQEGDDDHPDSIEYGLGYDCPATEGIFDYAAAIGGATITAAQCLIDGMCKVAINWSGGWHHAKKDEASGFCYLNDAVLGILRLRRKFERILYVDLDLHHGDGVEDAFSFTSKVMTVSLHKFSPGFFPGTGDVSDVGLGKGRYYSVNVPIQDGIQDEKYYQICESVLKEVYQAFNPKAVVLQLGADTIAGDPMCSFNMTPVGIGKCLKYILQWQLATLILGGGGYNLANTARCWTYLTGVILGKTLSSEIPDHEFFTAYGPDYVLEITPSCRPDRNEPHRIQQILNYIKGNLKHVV

[2] = target: T1, human recombinant HDAC8; format: binding; conditions: denaturing conditions, excess of competitor (1f at 50 fold molar excess)
[3] = Solubility; format: physicochemical; conditions: remark on the photolabeling competition experiment
[4] = target: recombinant human HDAC3 (Homo sapiens, UniProt O15379); assay: HDAC3 inhibition, fluorogenic substrate Boc-Lys; format: biochemical
Sequence of recombinant human HDAC3 (O15379 whole entry): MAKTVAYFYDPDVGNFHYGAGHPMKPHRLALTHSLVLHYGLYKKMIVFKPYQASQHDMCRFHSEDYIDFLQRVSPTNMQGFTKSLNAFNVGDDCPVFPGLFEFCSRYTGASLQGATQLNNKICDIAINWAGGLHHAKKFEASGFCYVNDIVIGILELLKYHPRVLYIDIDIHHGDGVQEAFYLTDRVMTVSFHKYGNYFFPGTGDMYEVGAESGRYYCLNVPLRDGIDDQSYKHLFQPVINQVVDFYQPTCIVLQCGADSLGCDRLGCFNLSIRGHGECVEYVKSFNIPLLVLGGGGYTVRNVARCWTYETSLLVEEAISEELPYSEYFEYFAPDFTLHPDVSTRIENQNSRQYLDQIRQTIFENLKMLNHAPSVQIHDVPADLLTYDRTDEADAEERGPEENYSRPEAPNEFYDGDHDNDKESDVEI
Sequence of recombinant human HDAC3 (Q9Y618 395-489 partner limits assumed): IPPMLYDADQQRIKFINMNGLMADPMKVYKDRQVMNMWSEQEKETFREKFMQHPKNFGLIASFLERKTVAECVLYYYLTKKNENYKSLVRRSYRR

[5] = system: cytoplasmic HDAC6 (acetylation status of α-tubulin) in SH-SY5Y cells; assay: Western blot of acetylation of α-tubulin in SH-SY5Y cells; format: cell-based; conditions: 24 h treatment
How it was run: (§1)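 SH-SY5Y cells were seeded at 1.0 x 10^5 cells/well and grown to 80% confluence in 1:1 DMEM:OPTI-MEM with 10% FBS and antibiotics. They were exposed to vehicle or rising concentrations of test compound for 24 h at 37 °C, 5% CO2, then lysed in RIPA with protease/phosphatase inhibitors. 20 µg of total protein (BCA) went to SDS-PAGE/PVDF, probed overnight at 4 °C for acetyl-α-tubulin or acetyl-histone H4, with GAPDH; chemiluminescence imaged by CCD.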

[6] = system: nuclear class I HDACs (acetylation status of histone H4) in SH-SY5Y cells; assay: Western blot of acetylation of histone H4 in SH-SY5Y cells; format: cell-based; conditions: 24 h treatment
How it was run: as §1

Competition with probe 1b, effect on biotinylation of HDAC8 [2]	pIC50 [4]	Compound	also measured
	< 4.18	COc1cc(COc2ccc(NC(=O)CCCCCCC(=O)OCCN=[N+]=[N-])cc2)cc(N=[N+]=[N-])c1 [1h, 7-[4-(3-Azido-5-methoxybenzyloxy)phenylcarbamoyl]heptanoicacid-2-azidoethyl ester]	
	< 4.18	COc1cc(COc2ccc(NC(=O)CCCCCCC(=O)OCc3ccc(CN=[N+]=[N-])cc3)cc2)cc(N=[N+]=[N-])c1 [1i, 7-[4-(3-Azido-5-methoxybenzyloxy)phenylcarbamoyl]heptanoicacid-4-azidomethylbenzyl ester]	Deacetylation of α-tubulin [5]: did not inhibit; also recorded: not α tubulin; Acetylation status of histone H4 [6]: increase acetylation of H4
pronounced decrease in biotinylation		CC(/C=C/C(=O)NO)=C\[C@@H](C)C(=O)c1ccc(N(C)C)cc1 [TSA, Trichostatin A]	

More lines, now with the values behind:

Compound	Competition with probe 1b, effect on biotinylation of HDAC8 [2]	pIC50 [4]	also measured
COC(=O)CCCCCCC(=O)Nc1ccc(OCc2ccccc2)cc1 [1e]			pIC50 [1]: < 4.18
COC(=O)CCCCCCC(=O)Nc1ccc(OCc2cc(C)cc(C)c2)cc1 [1f, 7-[4-(3,5-Dimethyl-benzyloxy)phenylcarbamoyl]heptanoic acid methyl ester]	pronounced decrease in biotinylation		Solubility [3]: low solubility
COc1ccc(Cn2ccc3ccc(C(=O)NO)cc32)cc1 [PCI34051]	pronounced decrease in biotinylation		

Source: publication PMC3472134 (Bioorganic & medicinal chemistry letters, 2012)
